Data set [1] can be described thus: Cmax in Sprague-Dawley rat at 0.3 mg/kg, po. Also on record: dose 0.3 mg/kg, route oral. To be noted: in vivo. Format: ADME, organism-based. Put shortly: (§1)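 Compound given as a suspension by oral gavage to Sprague–Dawley rats as a single dose (5 mg/kg in the single-dose comparison; doses from 0.1–100 mg/kg in the dose-dependence study).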
The nature of data set [2]: Cmax in Sprague-Dawley rat at 5 mg/kg, po. Format: ADME, organism-based. Also on record: dose 5 mg/kg, route oral. To be noted: in vivo. The gist of the method: as §1
Data set [3] in a line: AUC (0 to 24 hrs) in Sprague-Dawley rat at 100 mg/kg, po. The class given is ADME, organism-based. More on the design: time < 24 hr, dose 100 mg/kg, route oral. To be noted: plasma. Put shortly: as §1
Data set [4] is described as follows: Cmax in Sprague-Dawley rat at 0.1 mg/kg, po. Format: ADME, organism-based. Also on record: dose 0.1 mg/kg, route oral. To be noted: in vivo. Put shortly: as §1
Data set [5] in a line: Cmax in Sprague-Dawley rat at 1 mg/kg, po. The class given is ADME, organism-based. Also on record: dose 1 mg/kg, route oral. To be noted: in vivo. Put shortly: as §1
Data set [6] can be described thus: AUC (0 to 24 hrs) in Sprague-Dawley rat at 5 mg/kg, po. Format: ADME, organism-based. More on the design: time < 24 hr, dose 5 mg/kg, route oral. To be noted: plasma. The gist of the method:
as §1

The nature of data set [7]: Cmax in Sprague-Dawley rat at 100 mg/kg, po. More on the design: dose 100 mg/kg, route oral. To be noted: in vivo. Format: ADME, organism-based. Put shortly: as §1
Data set [8] is described as follows: Cmax in Sprague-Dawley rat at 2 mg/kg, po. Format: ADME, organism-based. Also on record: dose 2 mg/kg, route oral. To be noted: in vivo. The gist of the method:
as §1

Data set [9] can be described thus: Cmax in Sprague-Dawley rat at 30 mg/kg, po. The class given is ADME, organism-based. To be noted: in vivo. Also on record: dose 30 mg/kg, route oral. The gist of the method:
as §1

Data set [10] in a line: AUC (0 to 24 hrs) in Sprague-Dawley rat at 0.1 mg/kg, po. To be noted: plasma. The class given is ADME, organism-based. More on the design: time < 24 hr, dose 0.1 mg/kg, route oral. The gist of the method: as §1
Data set [11] can be described thus: AUC (0 to 24 hrs) in Sprague-Dawley rat at 30 mg/kg, po. Format: ADME, organism-based. More on the design: time < 24 hr, dose 30 mg/kg, route oral. To be noted: plasma. The gist of the method:
as §1

Data set [12] in a line: AUC (0 to 24 hrs) in Sprague-Dawley rat at 0.3 mg/kg, po. The class given is ADME, organism-based. More on the design: time < 24 hr, dose 0.3 mg/kg, route oral. To be noted: plasma. The gist of the method: as §1
Data set [13] in a line: AUC (0 to 24 hrs) in Sprague-Dawley rat at 2 mg/kg, po. The class given is ADME, organism-based. More on the design: time < 24 hr, dose 2 mg/kg, route oral. To be noted: plasma. The gist of the method: as §1
Data set [14] in a line: AUC (0 to 24 hrs) in Sprague-Dawley rat at 1 mg/kg, po. The class given is ADME, organism-based. More on the design: time < 24 hr, dose 1 mg/kg, route oral. To be noted: plasma. The gist of the method:
as §1

The test system of the next data set is Liver microsomes. Briefly: Drug metabolism in rat liver microsomes in presence of S9 fractions. The class given is ADME, Microsome. Put shortly: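 Compound incubated with the S-9 fraction of rat liver microsomes to measure in vitro clearance. Primary metabolites formed during the incubation were identified.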
A short description of data set [15]: Half life in Sprague-Dawley rat at 5 mg/kg. Format: ADME, organism-based. More on the design: dose 5 mg/kg. To be noted: in vivo.
Data set [16] in a line: Oral bioavailability in Sprague-Dawley rat at 5 mg/kg. Format: ADME, organism-based. To be noted: in vivo.

What is called Cmax is the maximum level reached in the sampled fluid or tissue. As a reminder, the AUC(0-t) is the area under the concentration-time curve up to a stated or last time point. In the case of `O=S(=O)(Nc1cc(Cl)c(Oc2cnc3ccccc3c2)c(Cl)c1)c1ccc(Cl)cc1Cl` [INT131], the Cmax in data set [1] was 130 nM; in data set [2], 1100 nM; in data set [4] it was 80 nM; in data set [5], 390 nM; in [7], 6100 nM; in data set [8] it was 660 nM. The same molecule displayed a Cmax in data set [9] of 4300 nM. For the same molecule, the AUC(0-t) at 24 h worked out at 100 µM·h in data set [3]; 30 µM·h in data set [6]; 1.1 µM·h in data set [10]; 71 µM·h in data set [11]; 2.6 µM·h in data set [12]; 8.3 µM·h in [13]. The molecule further came in with an AUC(0-t) at 24 h in data set [14] of 5.1 µM·h.
In [2], `O=S(=O)(Nc1cc(Cl)c(Oc2cnc3ccccc3c2)c(Cl)c1)c1ccc(C(F)(F)F)cc1Cl` had a Cmax of 8500 nM. In data set [6], this molecule registered an AUC(0-t) at 24 h of 112 µM·h.
In the same order, the values of `O=S(=O)(Nc1ccc(Oc2cnc3ccccc3c2)c(Cl)c1)c1ccc(Cl)cc1Cl` are 11000 nM and 105 µM·h.
Molecule `O=S(=O)(Nc1cc(Cl)c(Oc2cncc(Cl)c2)c(Cl)c1)c1ccc(Cl)cc1Cl` showed an AUC(0-t) at 24 h in data set [6] of 4.8 µM·h.
Take `O=S(=O)(Nc1ccc(Oc2cnc3ccccc3c2)c(F)c1)c1ccc(Cl)cc1Cl`: the Cmax in data set [2] was determined as 4800 nM. In addition, the AUC(0-t) at 24 h in data set [6] was 82 µM·h.
`CC(=O)c1cc(NS(=O)(=O)c2ccc(Cl)cc2Cl)ccc1Oc1cnc2ccccc2c1` showed a maximum concentration (Cmax) in data set [2] of 920 nM. In [6], this molecule gave an AUC(0-t) at 24 h of 3.4 µM·h.
The molecule `N#Cc1cc(NS(=O)(=O)c2ccc(Cl)cc2Cl)ccc1Oc1cncc(Cl)c1` displayed an exposure AUC(0-t) at 24 h in data set [6] of 31 µM·h.
For orientation: half-life means the time needed for the level to fall by half in the phase considered. What is called bioavailability is dose-corrected exposure relative to a reference, in per cent. Low readings indicate little systemic uptake, high ones much systemic uptake. For `CCNC(=O)c1cc(NS(=O)(=O)c2cc(C)c(Cl)cc2Cl)ccc1Oc1cncc(Cl)c1`, the exposure AUC(0-t) at 24 h in data set [6] came out at 1.6 µM·h. Moreover, the Drug metabolism entry in the data set with Liver microsomes is on record as “Active”. In [15], this molecule showed a half-life of 40 min. The molecule further showed a bioavailability in data set [16] of 8%.

The values are drawn from ChEMBL document CHEMBL2331151 (Bioorg Med Chem, 2013).
